STAT1 inh: STAT1 signaling inhibition. NIH 3T3 STAT1-luciferase reporter, IFN-gamma, luminescence. inhibition, % at 5.5 µM. actives 0.35% (n = 200,000);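 active means inhibition above a set limit, the mean inhibition across all tested compounds plus 3 SD, cut at about 34% in these data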
STAT3 activator: increases IL-6 driven STAT3 reporter signal. U3A cells, IL-6 STAT3-luciferase reporter, luminescence; 100% = signal with IL-6 EC80 alone. activation (% of control), % at 5.6 µM. actives 0.91% (n = 190,000). AID 871;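 active means activation above the screen-wide mean of compound activation plus 3 SD, cut at about 130% in these data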
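Material: human STAT1-deficient U3A cells with stable STAT3-luciferase reporter / Probe or stimulus: IL-6 stimulus at 33 ng/mL final / Schedule: 1 h compound pre-exposure, 6 h IL-6 stimulation, 37 °C / Technique: luminescence / Read-out basis: percent of IL-6-only median luminescence / Control set: IL-6-only high control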
STAT3 inh: reduces IL-6 driven STAT3 reporter signal; inhibition, % at 5.5 µM; U3A cells, IL-6 STAT3-luciferase reporter, luminescence; host cell line lacks STAT1; actives 0.89% (n = 190,000);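 active means inhibition above the mean inhibition across all screened compounds plus 3 SD, cut at about 44% in these data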
NF-kB neuron act: NF-kB expression increase, human neuronal cells; actives 1.6% (n = 190,000); NF-kB reporter expression; active compounds read high; AID 1239; fold change at 12.5 µM; in the data active means fold change above about 3.3
STAT1 activator: increases IFN-gamma driven STAT1 reporter signal; NIH 3T3 STAT1-luciferase reporter, luminescence; 100% = IFN-gamma alone, no compound; activation (% of control), % at 5.5 µM; actives 2.6% (n = 200,000); AID 932;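 active means activation above the screen-wide mean activation plus 3 SD, cut at about 130% in these data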
APP 5'UTR act: APP 5'UTR luciferase reporter activation; activation, % at 2 µM; SH-SY5Y APP 5'UTR luciferase reporter, luminescence; zero percent = DMSO vehicle wells; actives 1% (n = 190,000);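 active means activation above a set limit, based on mean plus 3 SD of controls, cut at about 140% in these data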
Numbers stand for hits; i = inactive; nt = no result given. Hits are enriched below; roughly 4.9% of the tested compounds scored in any of these assays.

SMILES	STAT1 inh	STAT3 activator	STAT3 inh	NF-kB neuron act	STAT1 activator	APP 5'UTR act
CC(C)(C)C(=O)Nc1cc2nn(-c3ccccc3)nc2cc1Cl	83	i	104	i	i	i
CN(C)CCSc1nnc2[nH]c3ccccc3c2n1	i	i	i	i	i	i
C/C(=N\NS(=O)(=O)c1ccc(C)c([N+](=O)[O-])c1)c1cc2ccccc2o1	i	i	i	i	i	nt
CC1CCN(c2ccc(NC(=O)c3ccccc3[N+](=O)[O-])cc2)CC1	i	i	i	i	i	i
Clc1ccc(CSc2nnc(-c3ccc4c(c3)OCO4)o2)cc1	i	i	i	i	i	i
CN(C)c1ccc(C(=S)NCc2ccco2)cc1	i	i	i	8.07	133.7	i
COc1ccc(OC)c(NC(=O)NCCc2cccc(Cl)c2)c1	i	i	i	i	i	i
Cc1ccccc1NC(=O)c1onc2c1CCCC2	i	i	i	3.56	142.3	i
CCn1c(C(=O)OC)cc2c1ccn2-c1ccc(F)cc1	i	i	i	i	144	i
CCc1ccc(C(=O)COC(=O)c2n[nH]c3ccccc23)cc1	i	i	i	5.47	i	i
O=C(O)CSc1ccc2ccccc2n1	i	i	i	i	i	i
COc1ccccc1N1C(=O)C(Cl)=C(Nc2ccccc2O)C1=O	i	i	i	i	i	i
O=C(Nc1ccc2c(c1)OCCO2)c1cnc2n(c1=O)CCS2	i	i	i	i	142.1	i
c1coc(-c2nc3c4c5c(sc4ncn3n2)CCCC5)c1	i	i	i	i	i	i
Cc1ccc(NC(=O)C(=O)NCC2CCCO2)cc1C (stereo not drawn)	i	i	i	i	141.6	i
N#Cc1c(NC(=O)c2cccnc2)sc2c1CCC2	i	i	i	i	i	i
O=C(Nc1cccc(S(=O)(=O)C(F)F)c1)c1ccc(Cl)c(S(=O)(=O)N2CCOCC2)c1	i	i	i	i	i	i
COc1ccc(Oc2ccc3c(C(F)(F)F)cc(C(F)(F)F)nc3n2)cc1	i	i	i	i	i	i
O=C(Nc1ccc(S(=O)(=O)N2CCCC2)cc1)c1ccc(OCC2CCCO2)cc1 (stereo not drawn)	i	i	i	i	i	i
NS(=O)(=O)c1cccc(NC(=O)COC(=O)COc2ccc3ccccc3c2)c1	i	i	i	i	i	i
c1ccc(-c2nnc(-c3ccco3)o2)cc1	i	i	i	i	138.3	i
COc1cc(OC)cc(C(=O)/C=C2\Sc3ccccc3N2C)c1	i	i	i	i	130.7	i
CCSc1nnc(NC(=O)CCc2ccc(OC)cc2)s1	i	i	i	i	i	i
N/C(=N\OC(=O)C12CC3CC(CC(C3)C1)C2)c1ccccn1	i	i	i	i	142.4	i
O=C(O)CC(NC(=O)CCC1CCCCC1)c1cc([N+](=O)[O-])ccc1Cl (stereo not drawn)	i	i	i	i	i	i
SMILES	STAT1 inh	STAT3 activator	STAT3 inh	NF-kB neuron act	STAT1 activator	APP 5'UTR act
Cc1ccc(C(=O)NC(=S)NCC2CCCO2)cc1 (stereo not drawn)	i	i	i	i	128.6	i
COc1ccccc1C(=O)O/N=C(\N)c1ccccc1Cl	i	i	i	i	139	i
N#Cc1c(/N=C/c2cccs2)sc2c1CCC2	i	i	i	i	140	i
Cc1cc(C)c(S(=O)(=O)Cc2ccccc2)c(=O)[nH]1	i	i	i	i	i	i
CCOC(=O)c1[nH]c2ccc(C)cc2c1N	i	i	i	3.53	i	i
Cn1c(=NC(=O)CCl)sc2ccccc21	i	i	i	i	i	i
CCOc1ccc(C(=O)Nc2cc(NC(=O)c3ccc(OCC)c(Cl)c3)cc(C(=O)O)c2)cc1Cl	i	i	i	3.68	i	i
c1ccc2sc(SCc3ccc(-c4nnco4)cc3)nc2c1	i	i	i	4.2	i	i
CCc1c(C)nc2ncnn2c1Nc1ccc(C)c(C)c1	i	i	i	nt	i	i
O=[N+]([O-])c1nn(-c2ccc3c(c2)OCCO3)n(O)c1=NCc1ccc(F)cc1Cl	i	i	i	i	142	165
O=[N+]([O-])CC(=Nc1ccc(Cl)cc1)N/N=C\c1oc(O)c2ccccc12	i	136	i	i	i	i
Cc1ccccc1-c1nc2ccccc2[nH]1	i	i	i	i	133	i
CC(=O)Nc1nonc1NC(C)=O	i	i	i	i	i	i
O=C(CCl)Nc1cn(-c2ccccc2)nc1-c1ccccc1	i	i	i	i	i	i
O=C(NCc1ccccc1Cl)c1ccc(S(=O)(=O)Nc2cccc(C(F)(F)F)c2)cc1	i	i	i	i	i	i
c1ccc(Cc2nn3c(COc4ccccc4)nnc3s2)cc1	i	134.5	i	i	i	i
CCN(CC)S(=O)(=O)c1cccc(C(=O)NC(C)C(c2cccs2)N2CCCC2)c1 (stereo not drawn)	i	i	i	i	i	i
Cc1ccc(C(=O)c2cc3ccccc3o2)cc1[N+](=O)[O-]	i	i	i	i	139	i
Cc1cc(C(=O)N/N=C/c2ccc[nH]2)n[nH]1	i	i	i	4.4	i	i
Cc1scc(C(=O)N/N=C/c2ccco2)c1C	i	i	i	i	i	i
O=C(Nc1cc(S(=O)(=O)N2CCOCC2)ccc1N1CCCC1)c1ccc2c(c1)S(=O)(=O)c1ccccc1C2=O	i	i	i	nt	i	i
Cc1c(C(=O)NCc2n[nH]c(=S)n2-c2ccc(F)cc2)cccc1[N+](=O)[O-]	i	i	i	i	i	i
Nc1ccc2oc(-c3ccc4nc[nH]c4c3)nc2c1	i	i	i	i	132	i
Cc1cc(C(=O)CSc2cccc[n+]2[O-])c(C)n1-c1ccccc1	i	i	i	3.8	i	149
O=C(CCl)N=c1sccn1Cc1ccc(Cl)cc1Cl	90	i	60	i	i	i
SMILES	STAT1 inh	STAT3 activator	STAT3 inh	NF-kB neuron act	STAT1 activator	APP 5'UTR act
COc1ccc(C(=O)/C=C/c2ccc(O)cc2)cc1	i	nt	nt	3.57	i	i
COc1cccc(CNC(=O)CCC2CCCN(C(=O)C3=CC(=O)CC(C)(C)O3)C2)c1 (stereo not drawn)	i	i	i	i	i	i
O=S(=O)(Nc1nc2ccccc2nc1Nc1cccc(S(=O)(=O)N2CCCCC2)c1)c1ccccc1	i	i	i	i	i	i
CCOC(=O)c1nn(-c2ccc3c(c2)OCCO3)cc1O	i	i	i	i	i	157.8
Cc1noc(C)c1COC(=O)c1ccc(N(C)C)cc1	i	i	i	i	i	i
COc1cc(CNc2ccc(CNc3ncn[nH]3)cc2)ccc1OCc1ccccc1	i	i	i	i	129.3	i
O=C(Nc1ccc(Cl)cc1)c1ccc(OCC2CCCO2)cc1 (stereo not drawn)	i	i	i	i	137	i
COc1ccccc1CNc1ccc(CNc2ncn[nH]2)cc1	i	i	i	5.35	i	i
Cc1cc(SC(C)C(=O)Nc2ncc(Cl)cc2Cl)nc2ccccc12 (stereo not drawn)	i	i	i	3.4	i	i
Clc1ccc2nc(C3CCN(Cc4ccccc4)CC3)[nH]c2c1	i	i	i	i	i	i
